Laboratory results published in article PMC5167571 (Molecular pharmaceutics, 2015).
Starred links: 1 amine or outer side, 2 acyl side, 3 side chain; linkers in the order of their positions; H or OH if unused. Non-standard residues stand in square brackets, D forms with d. Residues, ends and D or L forms follow the SMILES beside them. *: point of attachment. DOTA = O=C(O)CN1CCN(CC(=O)O)CCN(CC(=O)*)CCN(CC(=O)O)CC1; Acryloyl(3-(3-pyridyl),E) = O=C(/C=C/c1cccnc1)*; X1 = O=C(Cc1ccc(N[*:1])cc1)[*:2]; Aad = N[C@@H](CCCC(=O)O)C(=O)O; NH(2-Me-phenyl) = Cc1ccccc1N*; PEG4 = NCCOCCOCCOCCOCCC(=O)O; Ac6c = NC1(C(=O)O)CCCCC1; CO = O=C([*:1])[*:2]

How the values were obtained:
[1] = target: VLA-4 (integrin α4β1) (Mus musculus, UniProt P09055+Q00651); test: Competitive binding assay with ^64Cu-NODAGA-PEG4-LLP2A in B16F10 melanoma cells; settings: VLA-4, B16F10 cells; Ki of Ga conjugate vs Kd of Lu conjugate
Chain of VLA-4 (integrin α4β1) (Q00651 41-1039): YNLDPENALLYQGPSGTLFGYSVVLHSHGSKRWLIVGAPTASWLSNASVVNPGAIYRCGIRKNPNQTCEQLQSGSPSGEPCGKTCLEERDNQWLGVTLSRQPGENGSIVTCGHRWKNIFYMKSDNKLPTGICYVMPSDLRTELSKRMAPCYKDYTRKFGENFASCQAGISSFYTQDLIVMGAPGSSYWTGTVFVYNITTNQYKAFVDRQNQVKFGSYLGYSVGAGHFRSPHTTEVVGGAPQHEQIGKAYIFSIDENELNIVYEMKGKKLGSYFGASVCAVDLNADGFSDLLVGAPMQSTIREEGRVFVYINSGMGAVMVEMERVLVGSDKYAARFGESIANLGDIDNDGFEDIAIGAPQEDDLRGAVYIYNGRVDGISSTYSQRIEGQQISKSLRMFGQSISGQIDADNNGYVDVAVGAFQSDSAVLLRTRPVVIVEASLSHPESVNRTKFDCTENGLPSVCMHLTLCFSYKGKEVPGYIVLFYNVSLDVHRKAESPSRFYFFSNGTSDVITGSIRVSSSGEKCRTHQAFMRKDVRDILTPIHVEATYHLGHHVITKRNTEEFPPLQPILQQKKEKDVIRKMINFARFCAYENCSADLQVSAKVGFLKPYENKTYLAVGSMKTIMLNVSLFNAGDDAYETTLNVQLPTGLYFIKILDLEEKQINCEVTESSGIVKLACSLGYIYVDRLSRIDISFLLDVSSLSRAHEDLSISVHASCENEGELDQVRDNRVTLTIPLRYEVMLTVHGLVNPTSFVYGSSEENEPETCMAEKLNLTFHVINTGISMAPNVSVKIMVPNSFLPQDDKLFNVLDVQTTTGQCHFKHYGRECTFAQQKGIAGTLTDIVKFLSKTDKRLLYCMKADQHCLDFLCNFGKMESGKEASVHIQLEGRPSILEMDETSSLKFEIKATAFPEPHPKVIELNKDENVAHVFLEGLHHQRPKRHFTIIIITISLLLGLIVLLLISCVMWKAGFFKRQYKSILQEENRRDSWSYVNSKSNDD
Chain of VLA-4 (integrin α4β1) (P09055 21-798): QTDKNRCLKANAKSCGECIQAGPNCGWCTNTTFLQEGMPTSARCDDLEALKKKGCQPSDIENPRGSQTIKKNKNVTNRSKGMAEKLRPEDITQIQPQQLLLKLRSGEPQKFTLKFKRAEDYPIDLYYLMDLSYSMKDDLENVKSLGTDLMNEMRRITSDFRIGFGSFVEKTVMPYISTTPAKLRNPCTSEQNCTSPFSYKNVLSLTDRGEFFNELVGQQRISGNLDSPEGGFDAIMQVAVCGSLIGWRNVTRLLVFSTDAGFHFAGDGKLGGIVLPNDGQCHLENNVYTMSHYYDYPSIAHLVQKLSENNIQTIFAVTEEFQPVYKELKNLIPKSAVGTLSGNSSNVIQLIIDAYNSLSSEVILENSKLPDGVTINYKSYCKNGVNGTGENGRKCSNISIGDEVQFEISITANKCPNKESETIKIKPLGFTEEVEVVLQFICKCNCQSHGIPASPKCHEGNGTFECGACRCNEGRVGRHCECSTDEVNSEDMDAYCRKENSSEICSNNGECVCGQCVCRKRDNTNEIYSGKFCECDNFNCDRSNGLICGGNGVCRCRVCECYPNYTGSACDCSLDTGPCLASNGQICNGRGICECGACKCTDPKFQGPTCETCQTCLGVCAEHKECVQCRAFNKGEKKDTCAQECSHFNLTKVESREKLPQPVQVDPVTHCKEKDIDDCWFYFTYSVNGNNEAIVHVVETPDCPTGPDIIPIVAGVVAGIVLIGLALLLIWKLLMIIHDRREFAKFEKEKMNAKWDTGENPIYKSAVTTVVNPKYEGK
Method in brief: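 Both assays used B16F10 cells (10⁵/well, seeded 24 h earlier) in HBSS/0.1% BSA/1 mM Mn²⁺ on ice. […] Kd: ¹⁷⁷Lu conjugate (0.2–40 nM), 2 h, n = 3, with nonspecific binding from a 15 μg LLP2A-PEG₄ block. Cell-bound counts were normalized to BCA protein and fitted for Kd and Ki.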

[2] = Biodistribution of ^68Ga-DOTA-PEG4-LLP2A; format: in vivo, mouse; settings: C57BL/6, mouse, iv, 5.55 MBq, total radioactivity
Method in brief: (§1)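 Mice bearing s.c. right-shoulder B16F10 tumors (10⁶ cells in PBS) received the ⁶⁸Ga tracer i.v. (5.55 MBq, 277 ng), n = 4 per group. They were sacrificed at 1 h. A blocking group received tracer premixed with 100 μg LLP2A-PEG₄. Tissues and tumor were weighed and γ-counted, and decay-corrected %ID/g was calculated against a standard. Data are mean ± SD.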

[3] = test system: B16F10 tumor-bearing C57BL/6 mice; test: Biodistribution of ^68Ga-DOTA-PEG4-LLP2A; format: in vivo, mouse; settings: 360-fold excess of LLP2A-PEG4 (100 μg), 1 h
Method in brief: as §1

[4] = test system: B16F10 cells; test: Internalization assay; format: cell-based, mouse; settings: 37 °C; for Internalized agent: 12 ng/well, n = 3
[5] = Biodistribution of ^177Lu-DOTA-PEG4-LLP2A; format: in vivo, mouse; settings: C57BL/6, mouse, iv, 3.6 MBq, total radioactivity
Method in brief: (§2)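 B16F10 cells (10⁶ in PBS) were implanted s.c. in the right shoulder of 6–8-week-old C57BL/6 mice. ¹⁷⁷Lu conjugate (3.6 MBq, 90 ng) was given i.v., n = 5 per group. Animals were killed at 4, 24, 48, 72 and 96 h. Blood, organs, muscle, bone and tumor were weighed and γ-counted. Values are decay-corrected %ID/g against an injected-dose standard, shown as tumor/blood and tumor/muscle ratios, mean ± SD.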

[6] = test system: B16F10 tumor-bearing C57BL/6 mice; test: Biodistribution of ^177Lu-DOTA-PEG4-LLP2A; format: in vivo, mouse; settings: 4 h postinjection, i.v.
Method in brief: as §2

**Q.** What does the source list for `Cc1ccccc1NC(=O)Nc1ccc(CC(=O)N[C@@H](CCCCNC(=O)/C=C/c2cccnc2)C(=O)N[C@@H](CCCC(=O)O)C(=O)NC2(C(=O)NCCOCCOCCOCCOCCC(=O)N[C@@H](CCCCNC(=O)CN3CCN(CC(=O)O)CCN(CC(=O)O)CCN(CC(=O)O)CC3)C(N)=O)CCCCC2)cc1` [^68Ga-DOTA-PEG4-LLP2A, metal not drawn] ({NH(2-Me-phenyl)-CO}-[X1]K(Acryloyl(3-(3-pyridyl),E))[Aad][Ac6c][PEG4]K(DOTA)-NH2; N-terminus and C-terminus assumed)?
**A.** fold higher affinity than the ^177Lu-labeled conjugate [1]: 3 fold; tissue uptake at 1 h ([2]; bone marrow): 3.2 ± 0.7 %ID/g; tissue uptake at 1 h ([2]; kidneys): 3.7 ± 0.9 %ID/g; tissue uptake at 1 h ([2]; liver): 1.9 ± 0.4 %ID/g; tissue uptake at 1 h ([2]; spleen): 5.4 ± 1.7 %ID/g; tissue uptake at 1 h ([2]; thymus): 4.6 ± 0.5 %ID/g; tissue uptake at 1 h ([2]; tumor): 9.1 ± 0.9 %ID/g; tissue to tissue ratio at 1 h ([2]; tumor/blood): 5.8 ± 1.5; tissue to tissue ratio at 1 h ([2]; tumor/muscle): 9.7 ± 1.5; uptake in blocking study [3]: reduction of uptake

**Q.** What does the source list for `Cc1ccccc1NC(=O)Nc1ccc(CC(=O)N[C@@H](CCCCNC(=O)/C=C/c2cccnc2)C(=O)N[C@@H](CCCC(=O)O)C(=O)NC2(C(=O)NCCOCCOCCOCCOCCC(=O)N[C@@H](CCCCNC(=O)CN3CCN(CC(=O)O)CCN(CC(=O)O)CCN(CC(=O)O)CC3)C(N)=O)CCCCC2)cc1` [^177Lu-DOTA-PEG4-LLP2A, metal not drawn] ({NH(2-Me-phenyl)-CO}-[X1]K(Acryloyl(3-(3-pyridyl),E))[Aad][Ac6c][PEG4]K(DOTA)-NH2; N-terminus and C-terminus assumed)?
**A.** Internalized agent ([4]; 30 min (maximum uptake)): 341 ± 110 fmol/mg; Internalized agent ([4]; 2 h): 343 ± 53 fmol/mg; Internalized agent ([4]; 4 h): 303 ± 41 fmol/mg; time to internalization post addition ([4]; internalized rapidly): < 15 min; tissue uptake at 4 h ([5]; bone (likely bone marrow)): 10.1 ± 3.5 %ID/g; tissue uptake at 24 h ([5]; bone): 4.1 ± 0.4 %ID/g; tissue uptake at 48 h ([5]; bone): 2.7 ± 0.6 %ID/g; tissue uptake at 72 h ([5]; bone): 2.2 ± 0.5 %ID/g; tissue uptake at 96 h ([5]; bone): 1.6 ± 0.6 %ID/g; tissue uptake at 24 h ([5]; kidney): 2.4 ± 0.3 %ID/g; tissue uptake at 4 h ([5]; kidneys): 6.5 ± 1.5 %ID/g; tissue uptake at 4 h ([5]; liver): 2.8 ± 0.4 %ID/g; tissue uptake at 24 h ([5]; liver): 1 ± 0.1 %ID/g; tissue uptake at 4 h ([5]; lungs): 5.9 ± 0.8 %ID/g; tissue uptake at 4 h ([5]; spleen): 27.1 ± 3.1 %ID/g; tissue uptake at 24 h ([5]; spleen): 10.1 ± 4.1 %ID/g; tissue uptake at 48 h ([5]; spleen): 7.4 ± 1.4 %ID/g; tissue uptake at 72 h ([5]; spleen): 4.7 ± 1.5 %ID/g; tissue uptake at 96 h ([5]; spleen): 3.7 ± 1.1 %ID/g; tissue uptake at 4 h ([5]; thymus): 9.7 ± 1.7 %ID/g; tissue uptake at 24 h ([5]; thymus): 5.6 ± 0.9 %ID/g; tissue uptake at 48 h ([5]; thymus): 4.1 ± 0.2 %ID/g; tissue uptake at 72 h ([5]; thymus): 2.7 ± 0.5 %ID/g; tissue uptake at 96 h ([5]; thymus): 1.7 ± 0.2 %ID/g; tissue uptake at 4 h ([5]; tumor): 31.5 ± 7.8 %ID/g; tissue uptake at 24 h ([5]; tumor): 5.4 ± 1.5 %ID/g; tissue uptake at 48 h ([5]; tumor): 1.7 ± 0.4 %ID/g; tissue uptake at 72 h ([5]; tumor): 0.9 ± 0.4 %ID/g; tissue uptake at 96 h ([5]; tumor): 0.4 ± 0.07 %ID/g; tissue to tissue ratio at 4 h ([5]; tumor/blood): 36 ± 10; tissue to tissue ratio at 24 h ([5]; tumor/blood): 186 ± 26; tissue to tissue ratio at 48 h ([5]; tumor/blood): 61 ± 13; tissue to tissue ratio at 72 h ([5]; tumor/blood): 35 ± 37; tissue to tissue ratio at 96 h ([5]; tumor/blood): 25 ± 16; tissue to tissue ratio at 4 h ([5]; tumor/muscle): 21 ± 7; tissue to tissue ratio at 24 h ([5]; tumor/muscle): 18 ± 3; tissue to tissue ratio at 48 h ([5]; tumor/muscle): 9 ± 1; tissue to tissue ratio at 72 h ([5]; tumor/muscle): 6 ± 3; tissue to tissue ratio at 96 h ([5]; tumor/muscle): 3 ± 0.4; tumor uptake ([6]; 3.6 MBq, 90 ng, n = 5, mean ± SD): 31.3 ± 7.8 % ID/g; uptake in the muscle, heart, and blood ([6]; n = 5): minimal uptake
